Data set [1] is described as follows: Induction of intracellular calcium release in rat INS-1E cells by fluorescence assay. In kind it is functional, cell-based. The procedure, abridged:
(§1)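 INS-1E cells were harvested by scraping (5×10^5 cells/mL) and loaded 30 min at 37 °C with 4 μM Fura-2-AM plus 2.5 mM probenecid in KRBH (10 mM glucose, pH 7.4). After washing, 20000 cells/well were read immediately after peptide addition (10^-12–10^-5 M range) at excitation 340/380 nm, emission 495 nm. [Ca2+]i was calculated by the Grynkiewicz equation (Kd 225 nM).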

The nature of data set [2]: Cytotoxicity against rat INS-1E cells by LDH assay. In kind it is cell-based. The procedure, abridged: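 INS-1E cells were seeded at 2×10^4 cells/well and grown 24 h at 37 °C, then exposed to increasing peptide concentrations in serum-free medium. LDH released into the medium from dead cells was measured with a commercial kit and expressed as % of maximum LDH release after cell lysis.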

For data set [3], the system named is INS-1E. As to the kind of experiment: Induction of intracellular calcium release in rat INS-1E cells at 10^-6 M by fluorescence assay. It is filed as functional, cell-based. The procedure, abridged:
as §1

For data set [4], the system named is INS-1E. As to the kind of experiment: Insulinotropic activity in rat INS-1E cells assessed as insulin exocytosis at 10^-6 M after 2 hrs by RIA. In kind it is functional, cell-based. The gist of the method:
(§2)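 INS-1E cells (2×10^5/well) were seeded 2 days before use. They were starved 2 h in glucose-free KRBH with 0.1% BSA, washed, and held another 30 min at 37 °C. Cells were then incubated 2 h at 37 °C with peptide, with 20 mM glucose or without glucose. Secreted insulin in the medium was measured by RIA against a rat insulin standard.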

In data set [5] the test system is INS-1E. As to the kind of experiment: Insulinotropic activity in rat INS-1E cells assessed as insulin exocytosis after 2 hrs by RIA in presence of glucose. It is filed as functional, cell-based. The procedure, abridged:
as §2

In data set [6] the test system is INS-1E. As to the kind of experiment: Insulinotropic activity in rat INS-1E cells assessed as insulin exocytosis after 2 hrs by RIA in presence of adenylyl cyclase inhibitor 2',5'-dideoxy-adenosine. It is filed as functional, cell-based. The gist of the method:
(§3)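 INS-1E cells (2×10^5/well) were pretreated 30 min with H89 (40 μM) or 2',5'-dideoxyadenosine (50 μM). They were then starved 2 h plus 30 min in glucose-free KRBH/0.1% BSA and incubated 2 h at 37 °C with peptide ± 20 mM glucose. Insulin in the medium was quantified by RIA against a rat insulin standard.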

Data set [7] relates to INS-1E. As to the kind of experiment: Insulinotropic activity in rat INS-1E cells assessed as insulin exocytosis after 2 hrs by RIA in presence of PKA inhibitor H89. It is filed as functional, cell-based. The gist of the method: as §3
Data set [8] relates to INS-1E. As to the kind of experiment: Insulinotropic activity in rat INS-1E cells assessed as insulin exocytosis after 2 hrs by RIA in presence of Ca2+ channel blocker nifedipine. In kind it is functional, cell-based. The gist of the method:
as §2

Data set [9] deals with INS-1E. As to the kind of experiment: Effect on NGF-induced intracellular calcium release in rat INS-1E cells at 10^-9 M by fluorescence assay. It is filed as functional, cell-based.
For data set [10], the system named is INS-1E. As to the kind of experiment: Effect on NGF-induced intracellular calcium release in rat INS-1E cells at 10^-8 to 10^-5 M by fluorescence assay. It is filed as functional, cell-based.
The subject of data set [11] is INS-1E. As to the kind of experiment: Insulinotropic activity in rat INS-1E cells assessed as insulin exocytosis after 2 hrs by RIA in presence of K-ATP channel opener diazoxide. In kind it is functional, cell-based. The procedure, abridged:
as §2

For data set [12], the system named is INS-1E. As to the kind of experiment: Insulinotropic activity in rat INS-1E cells assessed as insulin exocytosis after 2 hrs by RIA in presence of ATP depletor 2-deoxy-D-glucose. In kind it is functional, cell-based. The gist of the method: as §2
Another data set concerns Aorta. As to the kind of experiment: Induction of rat aortic ring contraction at 10'5 M. In kind it is functional, tissue-based.
In data set [13] the test system is INS-1E. As to the kind of experiment: Inhibition of [86]-Rb+-efflux in rat INS-1E cells incubated for 30 mins followed by high-phosphate buffer addition by scintillation counting analysis. It is filed as functional, cell-based. The note with it: in the assay text read “high-potassium” for “high-phosphate”. The procedure, abridged:
(§4)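 INS-1E cells (2×10^5/well) were loaded overnight at 37 °C with 86RbCl (0.02 µCi/mL) in medium. They were then incubated 30 min at 37 °C in low-K buffer (4.6 mM KCl, pH 7.4) ± peptide, switched to high-K buffer (140 mM KCl) ± peptide, and efflux was followed over time by scintillation counting. Efflux is % of total 86Rb+ (medium plus cells); IC50 values are from three independent experiments in triplicate.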

The subject of data set [14] is INS-1E. As to the kind of experiment: Inhibition of [86]-Rb+-efflux in rat INS-1E cells at 10^8 to 10'6 M incubated for 30 mins followed by high-phosphate buffer addition by scintillation counting analysis. In kind it is functional, cell-based. The note with it: in the assay text read “high-potassium” for “high-phosphate”. The procedure, abridged: as §4

Calls of active or inactive are those of the source. The calls are words filed in the database; no cut-off is given here.

Regarding `CC(C)C[C@@H]1NC(=O)[C@H](CO)NC(=O)[C@H](CC(N)=O)NC(=O)[C@H](CCCCN)NC(=O)[C@@H]2CCCN2C(=O)[C@@H](NC(=O)[C@@H](N)C(C)C)CSSC[C@@H](C(=O)N[C@H]2CSSC[C@H](C(=O)N[C@@H](CC(N)=O)C(=O)O)NC(=O)[C@H](CCCNC(=N)N)NC(=O)[C@H](CC(=O)O)NC(=O)[C@H]([C@@H](C)O)NC(=O)[C@H](CC(N)=O)NC2=O)NC(=O)[C@H](C(C)C)NC(=O)[C@H](Cc2ccc(O)cc2)NC(=O)[C@H](CCCCN)NC(=O)[C@H](C(C)C)NC(=O)[C@H](CC(C)C)NC1=O`, in data set [1], the EC50 is 2.14 nM. For the same compound, the Activity entry in [2] is “Non-toxic”.

Take `CC(C)C[C@@H]1NC(=O)[C@H](CO)NC(=O)[C@H](CC(N)=O)NC(=O)[C@H](CCCCN)NC(=O)[C@@H]2CCCN2C(=O)[C@@H](NC(=O)[C@@H](N)C(C)C)CSSC[C@@H](C(=O)N[C@H]2CSSC[C@H](C(=O)N[C@@H](CC(N)=O)C(=O)O)NC(=O)[C@H](CCCNC(=N)N)NC(=O)[C@H](CC(=O)O)NC(=O)[C@H]([C@@H](C)O)NC(=O)[C@H](CC(N)=O)NC2=O)NC(=O)[C@H](CCCCN)NC(=O)[C@H](Cc2ccc(O)cc2)NC(=O)[C@H](CCCCN)NC(=O)[C@H](C(C)C)NC(=O)[C@H](CC(C)C)NC1=O`: the outcome in the data set with INS-1E [3], with INS-1E [4], in the data set with INS-1E [10], in the data set with INS-1E [11] and with INS-1E [12] was Active. In addition, the Activity entry in data set [2] was “Non-toxic”; with INS-1E [5] it was “Dose-dependent effect”; in the data set on INS-1E [6], “Dose-dependent effect”; with INS-1E [7], “Dose-dependent effect”; in the data set on INS-1E [13] it was “Dose-dependent effect”. Further, the outcome in the data set with INS-1E [8], in the data set on INS-1E [9] and in the data set with Aorta was inactive.

With `CN(CCc1ccc(Cl)c(Cl)c1)CC(O)COc1ccc(NS(C)(=O)=O)cc1` (stereo unspecified), the inhibition result with INS-1E [14] was “Active”.
